CCR6 antagonist: antagonists of human CCR6 receptor. P51684. inhibition, % at 20 µM. CHO-K1 CCR6 PathHunter beta-arrestin, luminescence, CCL20-stimulated. AID 493098. 340,000 tested, 0.49% active;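 active means compounds whose inhibition of the agonist-driven luminescence signal at 20 µM reaches about 50%, limit read from the data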;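 further: cells stimulated with CCL20 at 14 nM final; plate controls were DMSO with CCL20 for no effect and DMSO without agonist for full effect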
EBI2 antag: antagonists of human EBI2 receptor; 360,000 tested, 0.81% active; inhibition, % at 5 µM; EBI2 beta-arrestin recruitment, luminescence, 7a,25-OHC stimulated; P32249; in the data active means inhibition above about 38%;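 further: enzyme fragment complementation signal reports receptor beta-arrestin coupling in cells; 0% = agonist plus DMSO wells and 100% = wells without agonist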
Target sequence (P32249 whole entry, looked up, the tested form may be a part): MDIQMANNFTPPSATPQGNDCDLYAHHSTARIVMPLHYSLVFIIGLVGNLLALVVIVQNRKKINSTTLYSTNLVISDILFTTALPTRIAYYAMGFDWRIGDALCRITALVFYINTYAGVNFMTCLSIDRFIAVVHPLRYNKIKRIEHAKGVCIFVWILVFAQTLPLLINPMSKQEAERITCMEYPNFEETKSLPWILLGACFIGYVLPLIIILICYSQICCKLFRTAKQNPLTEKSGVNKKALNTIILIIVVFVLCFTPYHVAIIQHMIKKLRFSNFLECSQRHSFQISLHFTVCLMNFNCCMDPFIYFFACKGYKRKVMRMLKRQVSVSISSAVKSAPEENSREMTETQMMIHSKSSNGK
APJ antagonist: APJ receptor antagonism. P35414. inhibition, % at 20 µM. CHO-K1 APJ beta-arrestin complementation, luminescence. 330,000 tested, 0.32% active;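 active means inhibition above about 40% at 20 µM, limit read from the data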;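 further: cells challenged with 10 nM apelin-13 agonist together with compound; plate controls were apelin-13 plus DMSO wells for no effect and DMSO wells lacking apelin-13 for full effect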
CXCR6 block: blocks human CXCR6 beta-arrestin recruitment. 360,000 tested, 0.36% active. AID 602244. CHO-K1 PathHunter CXCR6 beta-arrestin, luminescence. inhibition, % at 20 µM; in the data active means inhibition above about 34%, passing the limit was not always enough;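 further: antagonist mode with CXCL16 agonist at 10 nM final; 0% = 10 nM CXCL16 with DMSO and 100% = unstimulated wells without agonist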
APJ ag: activates the human apelin receptor APJ; 330,000 tested, 0.11% active; AID 2520; activation, % at 20 µM; CHO-K1 APJ PathHunter beta-arrestin, luminescence; 0% DMSO wells, 100% apelin;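 active means activation more than six SD over the plate average, tested at 20 µM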;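 further: 0% = DMSO alone and 100% = apelin-13 at 10 nM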
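Assay system: CHO-K1 APJ beta-arrestin complementation cell line / Compound: single test compound dose, 20 µM final, 1% DMSO / Times: overnight seeding, 90 min compound at 25 °C, 1 h detection / Technique: beta-gal luminescence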
EBI2 conf: EBI2 (human) antagonism, single concentration confirmation. shares compounds with EBI2 antag. EBI2 beta-arrestin luminescence, 7a,25-OHC antagonism. inhibition, % at 5 µM. 2,400 tested, 29% active. AID 651997;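 active means inhibition of at least 50%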
EBI2 agonist: EBI2 agonism counter-screen; shares compounds with EBI2 antag; EBI2-expressing cells, agonist mode, luminescence, 60 min; 0% vehicle, 100% 7α,25-dihydroxycholesterol control; activation, % at 5 µM; 2,400 tested, under 10 active;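 active means activation of at least 50%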
bGal cs: beta-galactosidase inhibition counter-screen; shares compounds with EBI2 antag; purified beta-galactosidase, luminescent Galacton Star, 15 min; inhibition, % at 5 µM; 2,400 tested, 1% active;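 active means replicate-average signal at least 3 plate SD below neutral wells, shown as high inhibition, flagging enzyme-inhibiting false positives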;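 further: 0% = DMSO wells with enzyme and 100% = wells lacking enzyme; higher means stronger loss of beta-gal luminescence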
An asterisk follows results filed as active; / = no result shown. Hits are enriched below; roughly 1.5% of the tested compounds scored in any of these assays.

SMILES	CCR6 antagonist	EBI2 antag	APJ antagonist	CXCR6 block	APJ ag	EBI2 conf	EBI2 agonist	bGal cs
COc1cccc(NC(=O)C(Sc2nnc(Nc3ccccc3C)s2)c2ccccc2)c1 (configuration not stated)	21	46*	-9	9	-2	8	0	-10
Cc1sc(NC(=O)c2ccco2)c(CN2CCN(c3ccccc3)CC2)c1C	1	40*	4	0	-2	16	-1	-11
Cc1ccc(C)c(S(=O)(=O)N2CCN(CC(=O)Nc3ccc4c(c3)CCC4)CC2)c1	13	47*	-9	-1	-4	29	1	5
O=C(C[C@H]1C/C=C\CC[C@@H](Cc2ccc(F)cc2)C(=O)O[C@H](c2ccccc2)CNC1=O)N[C@H](CO)Cc1ccccc1	2	5	-10	-2	1	/	/	/
CNC(=O)/C(C#N)=C/c1c(N2CCCCCC2)nc2ccccn2c1=O	-3	-4	16	-12	-4	/	/	/
CNC(=O)c1ccc(Nc2nnc(-c3ccc(O)cc3)c3ccccc23)cc1	8	-6	6	2	-2	/	/	/
Oc1cccc2c(NC(=S)Nc3ccc(OC(F)F)cc3)cccc12	6	45*	-31	-16	5	24	-1	-8
NS(=O)(=O)c1ccc(CNC(=O)c2cc(=O)c3cc(Cl)ccc3o2)cc1	16	-6	19	6	-3	/	/	/
Cc1ccc(Cn2c(=O)n(Cc3ccco3)c(=O)c3ccccc32)cc1	29	69*	-22	9	-4	26	1	9
COc1ccc(OCCN2CCC(C(=O)NC(c3ccc(Cl)cc3)c3ncccc3C)CC2)cc1 (configuration not stated)	/	55*	/	6	/	17	-2	-14
CCOC(=O)C1CCN(C(=O)COc2ccc(Cl)cc2)CC1	7	75*	8	6	5	54*	-2	-10
COCCCNC(=S)N1CCC(NC(=O)Nc2ccc(C)cc2)CC1	4	-1	-2	-7	-3	/	/	/
COc1ccc(CCNC(=O)CSc2cn(Cc3cccc(C)c3)c3ccccc23)cc1OC	30	55*	7	22	-7	29	-1	-9
CCn1c(SCC(=O)NNC(=O)c2ccc(OC)cc2)nnc1-c1cccnc1	16	59*	2	7	-3	15	1	2
Cc1nc(SC(C)C(=O)NC2CCCC2)c2ccccc2n1 (configuration not stated)	5	-2	21	2	-2	/	/	/
Cn1cccc1Cc1nnc(SCC(=O)Nc2ccc(F)cc2)n1CCc1ccccc1	2	51*	0	0	0	34	1	2
CC(=O)Nc1ccc(C2=CC(=O)C[C@H](c3ccc(Cl)cc3)C2)cc1	8	39	-1	2	-3	/	/	/
Cc1c(NS(=O)(=O)c2cccs2)cccc1-c1nc2cccnc2s1	1	-14	-5	-4	-1	/	/	/
CNC(=O)/C(C#N)=C/c1ccc(-c2nc3ccccc3s2)o1	5	53*	5	1	0	30	-1	-11
C=CCOC(=O)/C=C/C(=O)NC(N)=O	-4	7	-7	1	-4	/	/	/
COc1cccc(CN(c2ccccc2C(=O)O)S(=O)(=O)c2ccc(C)cc2)c1	7	-15	/	5	/	/	/	/
O=C(NCc1ccco1)c1ccc(Cn2c(=O)c3ccccc3n(Cc3ccc(Cl)cc3)c2=O)cc1	14	22	1	15	1	/	/	/
C/C(=N\Nc1nc2ccccc2s1)c1cccs1	4	20	5	1	-10	/	/	/
C=CCc1cccc(CNc2nc3ccccc3n2CCN2CCOCC2)c1O	14	83*	-24	25	-4	84*	-1	7
CCC1CCC(c2nnc(-c3ccc(Br)cc3)o2)CC1 (configuration not stated)	11	50*	-2	-4	-4	29	0	6
SMILES	CCR6 antagonist	EBI2 antag	APJ antagonist	CXCR6 block	APJ ag	EBI2 conf	EBI2 agonist	bGal cs
O=C(NCc1ccccc1)c1ccc(C(=O)NCc2ccccc2)cc1	2	47*	/	8	/	1	-1	-11
Cc1sc2c(c1C)CN(CCN1CCOCC1)CN2C(=O)c1ccccc1	2	-5	7	-6	-4	/	/	/
COc1ccc(OCC(=O)N2CCN(C(=O)c3cccc(F)c3)CC2)cc1	9	81*	-20	-6	-6	61*	-1	5
O=C(c1cc2cc(Cl)ccc2[nH]1)N1CCN(Cc2ccc3c(c2)OCO3)CC1	7	95*	-20	-25	8	85*	-1	-17
CCCCCCn1c(N2CCN(c3cccc(Cl)c3)CC2)nc2c1c(=O)[nH]c(=O)n2C	10	36*	18	11	-3	19	0	5
O=S(=O)(NC1=NCCC1)c1cccc(NC(=S)Nc2ccc(OC(F)F)cc2)c1	12	48*	14	1	-8	31	-1	-4
O=C1/C(=C\c2cccc(O)c2)SC(=S)N1Cc1ccccc1	10	-2	18	6	-3	/	/	/
O=C(Cc1ccc(Cl)cc1)NN1C(=O)c2ccccc2C1=O	5	-1	13	-8	2	/	/	/
CCCC(=O)n1nc(-c2ccccc2)nc1SC	-8	43*	0	-8	-8	24	1	7
CN(C)c1ccc(/C=N/NC(=S)NCc2ccccc2)cc1	11	49*	4	0	8	28	1	4
O=C1CC(C(=O)N2CCN(c3ccccc3O)CC2)CN1Cc1ccccc1 (configuration not stated)	7	-4	6	-5	-2	/	/	/
Cc1cccc2c1-c1sc(C(=O)N3CCc4ccccc4C3)cc1CO2	9	11	2	-2	-2	/	/	/
O=C(CCc1ccccc1F)N1CCN(c2ccc(C(F)(F)F)cn2)CC1	-2	2	9	-1	-1	/	/	/
O=C(COc1cccnc1[N+](=O)[O-])Nc1cccc(Br)c1	10	-5	9	1	-2	/	/	/
CCCc1ncc(CN2CCCCC2C(=O)Nc2ccc(Oc3ccccc3)nc2)cn1 (configuration not stated)	1	15	3	2	-8	/	/	/
O=c1c2ccccc2n(Cc2ccccc2F)c(=O)n1Cc1ccccc1F	22	54*	14	16	-5	17	1	11
COc1ccc(OCCNc2cc(N3CCOCC3)ccc2[N+](=O)[O-])cc1	19	30	-1	18	0	/	/	/
O=C(COC(=O)CSc1ccc([N+](=O)[O-])cc1)NCCCc1ccccc1	8	2	29	-2	1	/	/	/
Cc1cc2oc(=O)cc(CN(Cc3ccccc3)Cc3ccccc3)c2cc1Cl	/	52*	/	1	/	51*	0	-4
